Assay [1] relates to HeLa. The assay can be described thus: Cytotoxicity against human HeLa cells assessed as reduction in cell viability at 20 ug/ml incubated for 72 hrs by MTT method. In kind it is functional, cell-based. The procedure, abridged:
(§1)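 Cultures were kept in RPMI-1640 or DMEM with 10% FBS at 37 °C, 5% CO2. Adherent cells were dosed after 12 h attachment, and suspension cells were seeded at 1 × 10^5 cells/mL. Triplicate 72 h exposure was followed by MTT, DMSO solubilisation and OD 490 nm. Activity was scored at a concentration of 20 μg/mL.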

Assay [2] concerns U-937. Kind of assay: Cytotoxicity against human U937 cells assessed as reduction in cell viability at 20 ug/ml incubated for 72 hrs by MTT method. In kind it is functional, cell-based. A digest of the protocol: as §1
(In general: Tetrazolium dyes change colour on reduction, which living cells bring about.)

Another assay has as its system SGC-7901. The assay can be described thus: Cytotoxicity against human SGC7901 cells assessed as reduction in cell viability at 20 ug/ml incubated for 72 hrs by MTT method. In kind it is functional, cell-based. The procedure, abridged: as §1
Assay [3] has as its system K562. The assay can be described thus: Cytotoxicity against human K562 cells assessed as reduction in cell viability at 20 ug/ml incubated for 72 hrs by MTT method. In kind it is functional, cell-based. The procedure, abridged: as §1
Assay [4] deals with K562. Kind of assay: Cytotoxicity against human K562 cells assessed as reduction in cell viability incubated for 72 hrs by MTT method. In kind it is functional, cell-based. As to conditions: K562, 72 h. The procedure, abridged:
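Cells were grown in RPMI-1640 or DMEM with 10% FBS at 37 °C, humidified 5% CO2. Adherent cells attached for 12 h before dosing, and suspension cells were seeded at 1 × 10^5 cells/mL. […] MTT read-out used DMSO solubilisation and OD 490 nm. IC50 came from mean OD versus concentration curves.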

Assay [5] concerns U-937. Kind of assay: Cytotoxicity against human U937 cells assessed as reduction in cell viability incubated for 72 hrs by MTT method. In kind it is functional, cell-based. As to conditions: U-937, 72 h.
Assay [6] concerns HeLa. The assay can be described thus: Cytotoxicity against human HeLa cells assessed as reduction in cell viability incubated for 72 hrs by MTT method.
Assay [7] can be described thus: Cytotoxicity against human SGC7901 cells assessed as reduction in cell viability incubated for 72 hrs by MTT method. As to conditions: SGC-7901, 72 h.

For 4 molecules, inhibition and IC50 results are on record in ChEMBL document CHEMBL3580642, “Cytotoxic Bryostatin Derivatives from the South China Sea Bryozoan Bugula neritina” (J Nat Prod, 2015).

SMILES strings stand for the structures. The source made the active and inactive calls. The rule behind the calls is not given here.

Turning to `CCCC(=O)O[C@H]1/C(=C/C(=O)OC)C[C@H]2C[C@H]([C@@H](C)O)OC(=O)C[C@H](O)C[C@@H]3C[C@H](OC(=O)C(C)(C)C)C(C)(C)[C@](OC)(C[C@@H]4C/C(=C/C(=O)OC)C[C@H](/C=C/C(C)(C)[C@]1(O)O2)O4)O3`, the inhibition result with HeLa [1], in the assay with U-937 [2], in the assay on SGC-7901 and in the assay on K562 [3] was “inactive” each time.

As to `CCCC(=O)O[C@H]1/C(=C/C(=O)OC)C[C@@H]2C[C@H]([C@@H](C)O)OC(=O)C[C@H](O)C[C@@H]3C[C@H](OC(=O)CC(C)C)C(C)(C)[C@](O)(C[C@@H]4C/C(=C/C(=O)OC)C[C@H](/C=C/C(C)(C)[C@]1(O)O2)O4)O3`, the inhibition result in the assay with HeLa [1], with U-937 [2], in the assay on SGC-7901 and in the assay on K562 [3] was “inactive” in each case.

As a reminder, the IC50 is the concentration needed to halve the response being measured. Consider `CCCC(=O)O[C@H]1/C(=C/C(=O)OC)C[C@H]2C[C@H]([C@@H](C)O)OC(=O)C[C@H](O)C[C@@H]3C[C@H](OC(=O)C(C)(C)C)C(C)(C)[C@](O)(C[C@@H]4C/C(=C/C(=O)OC)C[C@H](/C=C/[C@H](C)[C@]1(O)O2)O4)O3`, for which the inhibition entry with HeLa [1] and in the assay on SGC-7901 was “inactive” throughout. For the same molecule, the IC50 in the assay with K562 [4] worked out at 9900 nM; with U-937 [5], 7700 nM.

Turning to `COc1cccc2c1C(=O)c1c(O)c3c(c(O)c1C2=O)C[C@@](O)(C(=O)CO)C[C@@H]3O[C@H]1C[C@H](N)[C@H](O)[C@H](C)O1` [DOXORUBICIN], the IC50 in the assay on HeLa [6] is 100 nM; in assay [7], 200 nM; in the assay with K562 [4], 200 nM.
